Reference: article PMC9359741 (Clinical Cancer Research, 2022)

What was measured:
[1] = test system: selected advanced solid tumors; test: Phase 1b efficacy; type: in vivo, human; settings: for ORR, % (95% CI) / ir-ORR, % (95% CI): confirmed
Method in brief: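 Oral test compound 200–400 mg QD plus anti-PD-1 antibody 2 mg/kg IV Q3W in patients with measurable or evaluable disease. Investigator assessed best response per RECIST v1.1, with immune-related response also evaluated. ORR used confirmed responses with two-sided 95% CI (Clopper–Pearson exact binomial). All patients receiving ≥1 dose were analysed. PD-L1 status came from screening tissue tested locally.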

[2] = Phase 1b plasma pharmacokinetics of ARRY-382 and metabolites; type: in vivo, human; settings: for RAUC (accumulation ratio), geometric mean (geometric %CV) / Ctrough, geometric mean (geometric %CV) / RCmax (accumulation ratio), geometric mean (geometric %CV) / AUC(0-t) / Cmax / Tmax: Phase 1b; for AUC / AUC(0-t) / Cmax / Tmax: human, plasma, oral; for AUC(0-t): AUClast; for AUC(0-t) / Cmax: geometric mean (geometric %CV); for Tmax: median (range)
Method in brief: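 Blood was collected for plasma test compound and its N-oxide, N-desmethyl and sulfate metabolites. Trough samples were taken ≤120 min before the oral dose on cycle 1 day 15 and day 1 of cycles 3–6. Doses were 200–400 mg QD in Phase 1b and 300 mg QD in Phase 2. Non-compartmental parameters were estimated per patient in the PK set, reported as geometric mean (geometric %CV) and Tmax as median (range).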

[3] = Cycle 2 day 1, ARRY-382 200 mg, n = 4
[4] = Cycle 2 day 1, ARRY-382 300 mg, n = 4
[5] = Cycle 2 day 1, ARRY-382 400 mg, n = 3
[6] = 200 mg, Cycle 1 day 1, ARRY-382 200 mg, n = 6
[7] = 200 mg, Cycle 2 day 1, ARRY-382 200 mg, n = 4
[8] = 300 mg, Cycle 1 day 1, ARRY-382 300 mg, n = 6
[9] = 300 mg, Cycle 2 day 1, ARRY-382 300 mg, n = 4
[10] = 400 mg, Cycle 1 day 1, ARRY-382 400 mg, n = 7
[11] = 400 mg, Cycle 2 day 1, ARRY-382 400 mg, n = 3

## Cc1cccc(Cn2nc(C3CC3)c3c(NC(=O)c4cnc5cc(OCCN6CCN(C)CC6)ccn45)cccc32)n1 [ARRY-382]
[1]; ARRY-382 300 mg, N = 6
  Immune-related best overall response: PD: 0 (0.0) n (%)
  Immune-related best overall response: PR: 1 (16.7) n (%)
  Immune-related best overall response: SD: 3 (50.0) n (%)
  ORR, % (95% CI): 16.7 (0.4–64.1) %
  ir-ORR, % (95% CI): 16.7 (0.4–64.1) %
[1]; ARRY-382 400 mg, N = 7
  Best overall response: CR: 0 (0.0) n (%)
  Best overall response: NE: 2 (28.6) n (%)
  Best overall response: PD: 5 (71.4) n (%)
  Best overall response: PR: 0 (0.0) n (%)
  Best overall response: SD: 0 (0.0) n (%)
  Immune-related best overall response: CR: 0 (0.0) n (%)
  Immune-related best overall response: NE: 4 (57.1) n (%)
  Immune-related best overall response: PD: 1 (14.3) n (%)
  Immune-related best overall response: PR: 0 (0.0) n (%)
  Immune-related best overall response: SD: 2 (28.6) n (%)
  ORR, % (95% CI): 0.0 (0.0–41.0) %
  ir-ORR, % (95% CI): 0.0 (0.0–41.0) %
[1]; Total, N = 19
  Best overall response: CR: 0 (0.0) n (%)
  Best overall response: NE: 3 (15.8) n (%)
  Best overall response: PD: 9 (47.4) n (%)
  Best overall response: PR: 2 (10.5) n (%)
  Best overall response: SD: 5 (26.3) n (%)
  Immune-related best overall response: CR: 0 (0.0) n (%)
  Immune-related best overall response: NE: 7 (36.8) n (%)
  Immune-related best overall response: PD: 2 (10.5) n (%)
  Immune-related best overall response: PR: 2 (10.5) n (%)
  Immune-related best overall response: SD: 8 (42.1) n (%)
  ORR, % (95% CI): 10.5 (1.3–33.1) %
  ir-ORR, % (95% CI): 10.5 (1.3–33.1) %
[1]; ARRY-382 200 mg, N = 6
  ORR, % (95% CI): 16.7 (0.4–64.1) %
  ir-ORR, % (95% CI): 16.7 (0.4–64.1) %
[2]; Cycle 2 day 1, ARRY-382 200 mg, n = 3
  RAUC (accumulation ratio), geometric mean (geometric %CV): 3.03 (47.9)
[2]; [3]
  Ctrough, geometric mean (geometric %CV): 576 (59.5) ng/mL
  RCmax (accumulation ratio), geometric mean (geometric %CV): 2.53 (48.2)
[2]; Cycle 2 day 1, ARRY-382 300 mg, n = 2
  RAUC (accumulation ratio), geometric mean (geometric %CV): 1.92 (NC)
[2]; [4]
  Ctrough, geometric mean (geometric %CV): 667 (27.7) ng/mL
  RCmax (accumulation ratio), geometric mean (geometric %CV): 2.51 (95.7)
[2]; Cycle 2 day 1, ARRY-382 400 mg, n = 2
  RAUC (accumulation ratio), geometric mean (geometric %CV): 3.52 (NC)
[2]; [5]
  Ctrough, geometric mean (geometric %CV): 627 (126) ng/mL
  RCmax (accumulation ratio), geometric mean (geometric %CV): 2.28 (54.2)
[2]; 200 mg
  AUC: 22800 ng·h/mL
[2]; [6]
  AUC(0-t): 3720 ng·h/mL
  Cmax: 773 ng/mL
  Tmax: 2 h
[2]; [7]
  AUC(0-t): 22800 ng·h/mL
  Cmax: 1560 ng/mL
  Tmax: 2 h
[2]; 300 mg
  AUC: 30600 ng·h/mL
[2]; [8]
  AUC(0-t): 4890 ng·h/mL
  Cmax: 995 ng/mL
  Tmax: 4.01 h
[2]; [9]
  AUC(0-t): 30600 ng·h/mL
  Cmax: 2260 ng/mL
  Tmax: 4.18 h
[2]; 400 mg
  AUC: 30800 ng·h/mL
[2]; [10]
  AUC(0-t): 6790 ng·h/mL
  Cmax: 1330 ng/mL
  Tmax: 4.07 h
[2]; [11]
  AUC(0-t): 30800 ng·h/mL
  Cmax: 2560 ng/mL
  Tmax: 1.98 h
